Screening data from PubChem BioAssay.
An excerpt weighted towards active compounds, which were near 2.1% of everything screened.
Runt-SMMHC FRET = inhibitors of RUNX1 Runt–CBFb-SMMHC binding, primary screen, biochemical, FRET, Cerulean-Runt, Venus-CBFb-SMMHC, uHTS; Runt-related transcription factor 1 (Homo sapiens) + Core-binding factor subunit beta …; Cerulean-Runt/Venus-CBFb-SMMHC FRET ratio 530/480, 1 h; inhibition, % at 20 µM; 0.74% of 220,000 active;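 active means mean inhibition across duplicate retests at 20 µM reaching about 50%, limit read from the data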;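 further: 0% = DMSO wells and 100% = wells with excess untagged CBFb-SMMHC; inhibitors lower the FRET ratio by blocking Runt binding to CBFb-SMMHC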
p97 ATPase inh = inhibitors of human p97 ATPase, primary screen, biochemical; Transitional endoplasmic reticulum ATPase (Homo sapiens), P55072; recombinant p97 ATPase, Kinase-Glo ATP luminescence, 3 h; inhibition, % at 8 µM; 0.42% of 220,000 active; in the data active means inhibition above about 15%;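 further: 0% = DMSO vehicle and 100% = wells lacking enzyme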
RanGTP-Impb inh = inhibitors of RanGTP-importin-beta interaction, primary screen, biochemical, FRET, CFP-Ran, YFP-importin-beta, homogeneous; Ran GTPase (GTP-bound) - importin-beta complex; cell-free CFP-Ran/YFP-importin-beta FRET ratio; 1.1% of 300,000 active; inhibition, % (concentration not given with the values);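 active means more than half of the replicate wells show a fall in the fluorescence ratio signal beyond about 16%, limit read from the data, passing the limit was not always enough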;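 further: 0% = DMSO wells and 100% = Ran loaded with GDP instead of GTP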
Hck Nef HTS = inhibitors of Nef-activated human Hck kinase, primary screen, biochemical, Z-Lyte FRET, 384-well, Hck-YEEI; Tyrosine-protein kinase HCK (Homo sapiens), P08631; Recombinant Hck-YEEI plus Nef, Z-Lyte FRET kinase assay; inhibition, % at 20 µM; 0.68% of 220,000 active;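 active means Hck-Nef kinase inhibition above about 50%, limit read from the data; inactive means inhibition below that limit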;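 further: 0% = DMSO with Hck plus Nef and 100% = Hck alone without Nef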
Target sequence (P08631 whole entry, looked up): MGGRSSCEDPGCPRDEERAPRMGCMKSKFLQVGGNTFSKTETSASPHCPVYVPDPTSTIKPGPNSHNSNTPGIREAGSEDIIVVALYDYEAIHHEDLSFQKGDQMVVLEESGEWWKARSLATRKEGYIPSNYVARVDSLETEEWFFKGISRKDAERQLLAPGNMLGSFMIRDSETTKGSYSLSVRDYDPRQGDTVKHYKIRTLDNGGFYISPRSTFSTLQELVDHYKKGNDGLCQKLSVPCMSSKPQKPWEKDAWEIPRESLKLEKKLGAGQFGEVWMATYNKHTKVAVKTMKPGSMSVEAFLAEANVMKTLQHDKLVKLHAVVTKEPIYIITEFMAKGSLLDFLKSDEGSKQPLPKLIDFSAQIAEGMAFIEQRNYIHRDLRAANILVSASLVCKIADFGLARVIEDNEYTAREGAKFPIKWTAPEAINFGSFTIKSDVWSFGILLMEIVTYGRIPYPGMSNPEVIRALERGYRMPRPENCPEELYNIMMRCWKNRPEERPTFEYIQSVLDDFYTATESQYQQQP
Runt-CBFb FRET = inhibitors of RUNX1 Runt–CBFb binding, primary screen, biochemical, FRET, Cerulean-Runt, Venus-CBFb, uHTS. Runt-related transcription factor 1 (Homo sapiens) + Core-binding factor subunit beta …. Cerulean-Runt/Venus-CBFb FRET ratio 530/480, 1 h. inhibition, % at 20 µM. 0.46% of 220,000 active;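 active means inhibition over about 50% at 20 µM in the single-dose screen, limit read from the data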;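 further: 0% = DMSO wells and 100% = excess unlabeled CBFb competitor control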
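test system = Cerulean-Runt domain fusion protein, energy donor | probe or stimulus = Venus-CBFb binding partner, 100 nM | incubation = two 1 h room-temperature incubations shielded from light | detection = fluorescence energy transfer, 422 nm excitation, 530/480 nm emission | measure = loss of energy transfer signal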
Tb hexokinase = Trypanosoma brucei hexokinase 1 inhibitors, primary screen, biochemical, G6PDH-coupled NADH absorbance, MLSCN library; hexokinase 1 [Trypanosoma brucei]; recombinant TbHK1, G6PDH-coupled NADH A340; inhibition, % at 10 µM; 0.11% of 220,000 active;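 active means inhibition of 50% or more in the single-dose primary screen; inactive means inhibition below 50%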
p97 confirm = p97 ATPase inhibitors, retest, confirmation, biochemical. shares compounds with p97 ATPase inh. recombinant p97 ATPase, Kinase-Glo ATP luminescence. inhibition, % at 8 µM. 44% of 760 active. AID 1517, 2009;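 active means percent inhibition of p97 ATPase above a set limit, the primary screen's mean plus 3 SD, cut at about 15% in these data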;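 further: 0% = DMSO wells and 100% = wells lacking p97 protein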
* marks the source's active call; other numbers are inactive results; ? = inconclusive; . = not tested or not shown.

SMILES | Runt-SMMHC FRET | p97 ATPase inh | RanGTP-Impb inh | Hck Nef HTS | Runt-CBFb FRET | Tb hexokinase | p97 confirm
C=C(C)C1CC=C(C)/C(=N/NC(=O)COc2cccc3ccccc23)C1 (stereo unspecified) | 2 | -3 | 5 | 8 | -4 | -1 | .
CCOc1ccc(-c2cc(N3C(=O)Nc4ccccc4N3O)n[nH]2)cc1 | 2 | 17* | 2 | 19 | 1 | 3 | 8
O=C(CN1C(=O)COc2ccccc21)N1CCCC1 | . | . | -1 | . | . | . | .
CSC1=NC(=O)/C(=C\c2cccc3ccccc23)S1 | -8 | 15* | . | 28 | -2 | 3 | 10
O=C(NCCCN1CCOCC1)C(=O)NCc1ccccc1 | -1 | -1 | -1 | 13 | 0 | 4 | .
O=C(Cc1cccs1)NC(Cc1c[nH]c2ccccc12)C(=O)O (stereo unspecified) | . | . | 1 | . | . | . | .
CCOC(=O)C1=C(COC(=O)/C=C/c2cccc(OC)c2)NC(=O)NC1C (stereo unspecified) | . | . | 2 | . | . | . | .
CC(C)(C)c1ccccc1NC(=S)NC1CCCC1 | . | . | -2 | . | . | . | .
O=c1oc2ccccc2cc1-c1csc(Cc2nc(-c3ccc(Cl)cc3)cs2)n1 | -16 | 4 | 5 | 2 | -2 | -5 | .
COc1ccc(-c2nc(-c3ccc(NC(=O)c4ccc(Br)o4)cc3)no2)cc1OC | 0 | 17* | -2 | 0 | 3 | -4 | 2
Cc1ccc2c(c1)[nH]c1c(=O)n(Cc3ccco3)cnc12 | 0 | 4 | -1 | 18 | 6 | -13 | .
O=C(CN(Cc1ccccc1)C(=O)c1cccc([N+](=O)[O-])c1)Nc1c(Cl)cc(Cl)cc1Cl | 1 | 2 | 3 | 6 | -1 | 10 | .
CC(=O)c1cccc(Nc2cc(C)nc3ccccc23)c1 | 0 | 6 | 1 | 29 | 2 | -51 | .
COc1ccc2nc(NC(=S)N(C)C)sc2c1 | 26 | 6 | -1 | -23 | 40 | -38 | .
c1ccc(CNc2nc(NCc3ccccc3)c3ccccc3n2)cc1 | 6 | 44* | 0 | -179 | -1 | 32 | 41*
CCCC(=O)Nc1ccc(Cl)c(NC(=O)c2cccnc2Cl)c1 | -9 | 3 | ? | 1 | -1 | 1 | .
COc1cccc(Nc2ncnc3ccccc23)c1 | -1 | 2 | 2 | 13 | 1 | -25 | .
COc1cccc2c(=O)c3c([nH]c12)OC(C)(C)C3 | . | . | 1 | . | . | . | .
CC(=O)c1ccc2cccc3c2c1N=CN3C | 60 | 32* | 1 | 5 | -19 | -6 | 5
COc1cccc(-c2noc(-c3ccc4c(c3)OCO4)n2)c1 | -3 | 1 | 1 | 27 | -4 | 0 | .
O=C(Nc1ccc2nc(-c3cccs3)[nH]c2c1)c1cccs1 | -1 | 15* | 4 | 11 | 2 | -42 | 19*
CC(=O)OCC1=C(C(=O)O)N2C(=O)C(NC(=O)CCn3nc(C)c(Cl)c3C)C2SC1 (stereo unspecified) | -1 | 3 | 5 | 10 | 2 | 1 | .
CC#CC#Cc1cccc(=O)o1 | -3 | 29* | 0 | 31 | 2 | -50 | 23*
O=C1OC(=O)C2C1[C@@H]1CC[C@H]2O1 (stereo partly specified) | -5 | 16* | 0 | -4 | -1 | 1 | 9
NC(=O)c1sc2nc(-c3ccco3)ccc2c1N | 5 | 24* | -1 | 7 | 14 | -54 | 5
SMILES | Runt-SMMHC FRET | p97 ATPase inh | RanGTP-Impb inh | Hck Nef HTS | Runt-CBFb FRET | Tb hexokinase | p97 confirm
Oc1ccc2ccccc2c1C=NCc1cn2ccsc2n1 | 7 | 40* | -3 | 0 | 10 | 4 | 7
COc1cccc(-n2c(SCc3cc(=O)oc4cc(O)c(O)cc34)nc3ccccc3c2=O)c1 | . | 40* | 1 | 74* | 67* | 29 | 40*
C[N+]1(C)CCC(=C2c3ccccc3CC(=O)c3sccc32)CC1 | 6 | 19* | -3 | 1 | -5 | -8 | 14
O=C(CN1C(=O)NC2(CCCC2)C1=O)OCCOc1ccccc1Cl | . | . | -6 | . | . | . | .
CCOC(=O)/C(C(N)=NCCO)=C(/O)c1ccccc1 | -10 | 24* | 1 | -1 | 2 | -9 | 4
O=C(Nc1cccc(NC(=O)c2ccco2)c1)c1ccc2c(c1)OCCO2 | 4 | 17* | 2 | 13 | -2 | 8 | 5
Brc1cc2c(cc1-c1nc3ccccc3s1)OCO2 | . | . | 0 | . | . | . | .
CCOC(=O)C1Cc2ccccc2CN1 (stereo unspecified) | 3 | 15* | 4 | 2 | 0 | 1 | 6
Cn1c(CC(=O)NCCO)c(Sc2ccccc2)c2ccccc21 | 1 | -2 | 2 | 3 | 0 | -4 | .
CC(=O)Oc1cc2c3c(c1)/C(=C1/SC(=S)NC1=O)C(=O)N3C(C)(C)C=C2C | -9 | 25* | 6 | 11 | 19 | -2 | 45*
CC(C)c1nc2sc3c(=O)[nH]cnc3c2c2c1CCCC2 | 0 | 16* | 1 | 0 | -3 | -18 | 20*
NC(N)=Nc1cc2ccccc2c2ccccc12 | 0 | 15* | 1 | -21 | 2 | 3 | 10
CC(C)N1C(=O)CC(Nc2cccc3cccc(N)c23)C1=O (stereo unspecified) | -19 | 18* | . | -12 | -10 | -4 | 3
C#CCOCCOCCOCCNc1nc(N2CCN(C(=O)[C@H]([C@@H](C)CC)n3cc([C@@H](N)Cc4ccc(O)cc4)nn3)CC2)nc(N2CCN(C(=O)[C@H]([C@@H](C)CC)n3cc([C@@H](N)CC(C)C)nn3)CC2)n1 | -3 | 18* | 4 | -8 | 2 | 5 | 9
CC(C)c1nc2sc3c(=S)nc[nH]c3c2c2c1CCC2 | 0 | 42* | 0 | 21 | 0 | -9 | 41*
CC(C)[C@H](NC(=O)Nc1ccccc1F)C(=O)O | -4 | 15* | ? | 4 | 1 | 2 | 8
Cc1nc2ccccc2c(=O)n1NC(=O)COc1ccccc1 | -2 | 2 | -5 | -5 | 1 | 1 | .
O=C(Nc1cccc(NC(=O)c2cccs2)c1)c1ccc([N+](=O)[O-])o1 | 2 | 18* | -5 | 26 | 1 | -28 | 25*
O=C(Oc1ccc(/C=N/Nc2nc(N3CCCCC3)nc(N3CCCCC3)n2)cc1)c1ccco1 | . | -1 | -3 | 19 | . | -7 | .
